Laboratory results: ChEMBL document CHEMBL1142410, “Stagonolides B-F, nonenolides produced by Stagonospora cirsii, a potential mycoherbicide of Cirsium arvense” (J Nat Prod, 2008)

Experiments:
Format in all cases: functional
Cirsium arvense = assay: Phytotoxicity against Cirsium arvense at 1 mg/ml by leaf disk puncture assay
Method in brief: (§1)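 Leaf disks wounded centrally with a needle, kept on moistened filter paper in closed boxes. Compound dissolved in MeOH, diluted with distilled water to 1 mg/mL final (2% v/v MeOH; MeOH-only control); 10 μL drop applied at the wound. Incubated 48 h under cycles of 8 h dark at 20 °C and 16 h light at 24 °C; necrotic area then measured.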

Sonchus arvensis = assay: Phytotoxicity against Sonchus arvensis at 1 mg/ml by leaf disk puncture assay; method in brief: as §1
Colpoda steinii = assay: Phytotoxicity against Colpoda stenii at 0.05 mg/ml after 3 hrs; conditions: Colpoda steini, in the assay text read “Zootoxicity” for “Phytotoxicity”
Method in brief: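 Dried Colpoda steinii culture (~5000 cells per mL) revived in Lozina-Lozinskogo medium, 24 h at 25 °C. Compound in 4% EtOH mixed 1:1 v/v with the suspension, 0.05 mg/mL final; 4% EtOH control. Immobile cells (%) counted over 3–180 min. Full immobilisation within 3 min scored as strong toxicity; loss of motility at ≥180 min scored as medium.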

Q: How did the Activity (Cirsium arvense) turn out when C[C@@H]1C/C=C/[C@@H](O)CCCC(=O)O1 was run?
A: Not toxic

Q: What about the Activity (Sonchus arvensis) of the same compound?
A: Not toxic

Q: CCC[C@H]1OC(=O)CCC/C=C/C(=O)[C@@H]1O was tested. Which Activity (Colpoda steinii) did it give?
A: Not toxic

Q: And the Activity (Cirsium arvense)?
A: Toxic

Q: And the Activity (Sonchus arvensis)?
A: Toxic

Q: C[C@@H]1CC[C@@H](O)/C=C/C=C\C(=O)O1 was tested. Which Activity (Cirsium arvense) did it give?
A: Not toxic

Q: And the Activity (Sonchus arvensis)?
A: Not toxic

Q: CCC[C@H]1OC(=O)CC[C@@H](O)/C=C/[C@H](O)[C@@H]1O was tested. Which Activity (Cirsium arvense) did it give?
A: Not toxic

Q: And the Activity (Sonchus arvensis)?
A: Not toxic

Q: For C[C@@H]1OC(=O)CC[C@H](O)/C=C/[C@@H]2O[C@H]12, which Activity (Cirsium arvense) is on record?
A: Not toxic

Q: What about the Activity (Sonchus arvensis) of the same compound?
A: Not toxic

Q: With C[C@@H]1C[C@H](O)/C=C/[C@@H](O)CCC(=O)O1 as the compound, how does the Activity (Colpoda steinii) read?
A: Not toxic

Q: And the Activity (Cirsium arvense)?
A: Not toxic

Q: And the Activity (Sonchus arvensis)?
A: Not toxic
